Screening data: PubChem, several laboratories
Only some compounds are listed: those with a hit (about 12% of all), similar ones and a draw of the others.
KCC2 mod: modulates chloride dependent transport by human KCC2. KCC2 cells, thallium flux FluoZin-2 fluorescence. hit rate 2.2% among 190,000. B-score of Tl+ flux slope (higher = more flux/activation; lower = inhibition) at 10 µM. Q9H2X9;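 active = thallium flux slope and its plate-corrected score both differing from the plate sample mean at a set confidence after two filtering rounds, in either direction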;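 also: slope of fluorescence scaled to starting intensity during 10 to 20 s after thallium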
Target sequence (Q9H2X9 whole entry, looked up): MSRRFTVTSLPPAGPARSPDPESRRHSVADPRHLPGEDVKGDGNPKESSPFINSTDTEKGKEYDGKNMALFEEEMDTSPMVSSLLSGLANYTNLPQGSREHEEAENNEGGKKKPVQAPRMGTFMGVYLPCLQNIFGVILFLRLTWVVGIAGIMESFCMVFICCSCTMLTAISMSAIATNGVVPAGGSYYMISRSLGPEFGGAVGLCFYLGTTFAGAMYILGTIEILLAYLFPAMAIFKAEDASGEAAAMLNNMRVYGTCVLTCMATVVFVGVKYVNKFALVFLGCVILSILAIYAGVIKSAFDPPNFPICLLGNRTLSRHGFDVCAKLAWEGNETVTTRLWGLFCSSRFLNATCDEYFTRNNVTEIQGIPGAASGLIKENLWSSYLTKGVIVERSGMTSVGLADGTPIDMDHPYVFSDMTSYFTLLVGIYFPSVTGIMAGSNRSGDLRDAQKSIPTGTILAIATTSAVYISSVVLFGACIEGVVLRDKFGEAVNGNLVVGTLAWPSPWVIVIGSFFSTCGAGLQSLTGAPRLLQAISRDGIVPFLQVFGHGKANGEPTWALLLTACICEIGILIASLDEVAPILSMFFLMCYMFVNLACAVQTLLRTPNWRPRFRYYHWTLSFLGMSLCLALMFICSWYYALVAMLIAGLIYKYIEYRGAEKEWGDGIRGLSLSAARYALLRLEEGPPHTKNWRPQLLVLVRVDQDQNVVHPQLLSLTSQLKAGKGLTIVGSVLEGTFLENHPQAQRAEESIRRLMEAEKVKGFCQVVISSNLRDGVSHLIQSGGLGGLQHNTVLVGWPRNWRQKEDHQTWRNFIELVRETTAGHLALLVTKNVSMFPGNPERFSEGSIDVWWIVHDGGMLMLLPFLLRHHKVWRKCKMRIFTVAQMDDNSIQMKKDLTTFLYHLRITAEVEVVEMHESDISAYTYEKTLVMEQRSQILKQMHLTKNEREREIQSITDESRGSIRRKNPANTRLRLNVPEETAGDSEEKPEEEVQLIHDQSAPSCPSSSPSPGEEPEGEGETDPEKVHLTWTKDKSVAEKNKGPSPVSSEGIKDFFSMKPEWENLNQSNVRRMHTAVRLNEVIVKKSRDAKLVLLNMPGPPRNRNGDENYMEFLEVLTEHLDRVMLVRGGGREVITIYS
WT yeast gro inh: growth inhibition of WT yeast, mitochondrial fusion screen. inhibition, % at 10 µM. AID 1362. mitochondrial fusion phenotypic screen, WT strain. hit rate 2.1% among 190,000; in the data active = inhibition above about 58%; tested in S. cerevisiae
ROMK primary: human ROMK K+ channel modulation, primary screen; P48048; Tet-inducible ROMK, thallium flux fluorescence; actives lie on both sides; B-score at 10 µM; hit rate 2% among 130,000; AID 1918;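 active = signal ratio slope over the read window, or its plate-corrected B-score, at least 3 SD from the plate mean, either direction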;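 also: B-score of the F/F0 ratio slope over 7 to 12 s after thallium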
Lmaj promast: inhibitors of Leishmania major promastigote growth | Leishmania major promastigotes, resazurin fluorescence viability | AID 1063 | inhibition, % at 10 µM | hit rate 9% among 200,000; in the data active = inhibition above about 50%;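 also: promastigotes grown with compound for 44 hours at 28 °C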
Diaphorase act: counter-screen for diaphorase-based assays: diaphorase activators and chemical reducers; Diaphorase/resazurin coupled assay, resorufin fluorescence, 16 min; stronger effect = higher value; 1 = vehicle wells, 0 = NADH-free wells; activation factor at 20 µM; hit rate 0.005% among 190,000;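 active = diaphorase activity raised at least twofold by the compound at 20 µM; inactive = activation factor below 2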
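System – purified diaphorase enzyme from Clostridium kluyveri · Input – enzyme 0.07 U/mL final · Also added – final NADH 0.114 mM, resazurin 0.1 mM · Measured by – fluorescence of resorufin, 544 nm excitation, 590 nm emission · Timing – 16 min enzyme reaction, ambient temperature · Measure – resorufin increase flagging diaphorase activators or reducers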
Diaphorase inh: inhibits diaphorase or chemically oxidizes, flagging diaphorase assay artifacts; diaphorase resazurin-to-resorufin fluorescence, NADH, 16 min; bacterial (C. kluyveri) enzyme, not human; inhibition, % at 20 µM; hit rate 0.69% among 190,000; AID 1217;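 active = primary screen inhibition at 20 µM above a set limit, cut at about 50% in these data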;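 also: plate controls were DMSO with full reaction for no effect and wells lacking NADH for full effect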
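System: Diaphorase enzyme from Clostridium kluyveri | Amount: Enzyme working solution with 0.14 U/mL diaphorase | Benchmarks: No-NADH positive control and DMSO neutral control | Signal: Fluorescence of resorufin formed from resazurin, Ex 544/Em 590 nm | Schedule: 16-min room-temperature incubation before reading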
Starred values were filed as active, the others as inactive; x = not tested or not shown.

SMILES	KCC2 mod	WT yeast gro inh	ROMK primary	Lmaj promast	Diaphorase act	Diaphorase inh
O=C(CCSc1nc(-c2ccco2)cc(C(F)(F)F)n1)N1CCN(c2ccccc2)CC1	0.19	62*	x	-7	0.7	26
COc1ccc(C)cc1S(=O)(=O)N(CC(=O)Nc1cc([N+](=O)[O-])ccc1C)c1ccc(C)c(C)c1	-0.2	13	x	99*	0.9	12
O=C(CSc1nc2ccccc2c(=O)n1CCCN1CCOCC1)Nc1cccc(S(=O)(=O)N2CCCCCC2)c1	0.6	-5	-1.1	74*	0.9	9
N=C(N)c1ccc(O)cc1	0.35	5	1.4	-11	0.9	13
CCOC(=O)CC(NC(=O)c1ccc(C)cc1)c1ccc(C)cc1 (stereo not drawn)	-1.4	4	x	42	0.9	8
O=C(c1cc2ccccc2oc1=O)N(Cc1ccco1)C1CCS(=O)(=O)C1 (stereo not drawn)	-4.7*	-13	-0.62	-5	0.8	25
Cc1nn2c(NCCCN(C)C)c3c(nc2c1-c1ccccc1)CCC3	x	23	-0.83	100*	1	-1
COC(=O)c1cc(OC)c(OC)cc1NC(=S)N1CCN(C)CC1	x	-19	x	2	1	5
COc1ccc(S(=O)(=O)Nc2cc(C(=O)NCCCN3CCOCC3)ccc2N2CCOCC2)cc1	0.71	-7	0.015	1	0.9	13
Cc1nc(NC(=O)COC(=O)c2ccc(S(=O)(=O)N3CCc4ccccc4C3)cc2)c(Cl)cc1Cl	0.28	-26	-0.58	-2	0.8	17
CCCn1c(=O)c(C(=O)NCc2ccco2)c(O)c2ccccc21	-0.31	12	x	2	1.1	-6
Cc1ccc(C23CC4CC(CC(CC(=O)N5CCOCC5)(C4)C2)C3)cc1	0.28	28	x	14	1	-4
O=C(CN1CCCN(Cc2ccc(F)cc2Cl)C1=O)NC1CCCC1	-0.0041	-11	x	-6	1	-3
CC(O)CNc1nc2sc3c(c2c(=O)n1CCc1ccccc1)CCCCC3 (stereo not drawn)	-0.21	75*	x	22	0.7	28
COC(=O)c1ccccc1NC(=O)/C=C/c1ccco1	-0.8	8	-0.38	-7	1	3
CC(CCc1ccccc1)NC(=O)c1nnc(Cc2ccc(Cl)cc2)o1 (stereo not drawn)	0.017	27	x	-10	0.8	18
Cc1ccc(C2=NN(C(=O)CCC(=O)O)C(c3cn(-c4ccccc4)nc3-c3ccc(C)cc3)C2)cc1 (stereo not drawn)	0.03	27	-0.015	-2	0.5	48
C=CCn1c(SCC(N)=O)nc(C)cc1=O	-0.52	61*	-1.3	-3	0.9	6
Cc1nc(Nc2ccc3c(c2)OCCO3)c2oc3ccccc3c2n1	-1.4	25	-0.34	13	0.8	16
Cc1ccc(-c2nn(-c3ccccc3)cc2C=C2C(=O)CC(C)(C)CC2=O)cc1	0.02	-8	0.47	96*	0.8	22
O=C(CSc1ccc([N+](=O)[O-])cc1)Nc1cccc(S(=O)(=O)Nc2ccccc2F)c1	0.75	10	2.2	13	0.7	33
Oc1ccc(/C=C/c2nc(-c3ccccc3O)n(-c3ccccc3)n2)cc1	-0.21	79*	x	18	0.8	18
COc1ccc2c(c1)S/C(=C\C(=O)c1ccncc1)N2C	-0.2	48	x	97*	1.1	-6
COc1cc(C2C(Oc3ccccc3C)C(=O)N2Cc2ccc(F)cc2)cc(OC)c1OC (stereo not drawn)	-0.75	4	x	99*	1.1	-6
O=C(COC(=O)c1cccc(S(=O)(=O)N2CCc3ccccc32)c1)Nc1ncc(C(F)(F)F)cc1Cl	-0.023	-3	-0.77	-7	0.8	19
SMILES	KCC2 mod	WT yeast gro inh	ROMK primary	Lmaj promast	Diaphorase act	Diaphorase inh
COc1ccccc1-c1nnc(SCC(=O)OC(C)C)o1	x	8	0.46	-8	0.9	8
COc1ccc(CCN(C(=O)C(F)(F)F)C(C(=O)NC2CCCCC2)c2ccc(C)s2)cc1 (stereo not drawn)	x	3	0.25	68*	0.9	9
CCOP(=O)(OCC)C(C#N)=C1SCN(c2ccccc2)CS1	0.64	x	x	-9	x	x
CC(NC(=O)CN(c1cccc(C(F)(F)F)c1)S(=O)(=O)c1ccc(Cl)c([N+](=O)[O-])c1)c1ccccc1 (stereo not drawn)	1.5	7	-0.56	50*	0.8	15
CCN(Cc1ccccc1)c1ccc(/C=N/NC(=O)c2cccc(S(=O)(=O)N3CCOCC3)c2)cc1	-0.41	6	-1.6	91*	0.8	20
O=C(CNC(=S)N(Cc1ccccc1)Cc1ccccc1F)NCc1ccccc1	-0.85	75*	-0.69	22	0.8	18
